Assay outcomes as filed in PubChem BioAssay.
An excerpt weighted towards active compounds, which were near 3.9% of everything screened.
CHOP inh: blocks CHOP induction under ER stress | CHO-K1 CHOP-promoter luciferase, tunicamycin-induced, 15-18 h | 3.8% of 220,000 active | inhibition, % at 10 µM;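 active = compounds that reduced the stress-induced luciferase reporter signal by more than about 70% of percent inhibition, limit read from the data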;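 note: 0% = tunicamycin plus vehicle and 100% = wells without tunicamycin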
697 NFkB inh: lowers PMA/ionomycin-induced NF-kB signal in 697 B cells; 697 B-cell NF-kB luciferase reporter, 16 h; inhibition, % at 4 µM; 0.33% of 330,000 active; in the data active = inhibition above about 35%
Gli-Sufu block: Gli-Sufu pathway antagonism; inhibition, % at 5 µM; 0.74% of 340,000 active; Sufu-KO-LIGHT fibroblasts, Gli luciferase reporter luminescence;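 active = inhibition above about 55%, limit read from the data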;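 note: 0% = DMSO-treated cells and 100% = wells with medium but no cells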
UPR CHOP act: activators of apoptotic arm of unfolded protein response (CHOP) | CHO-CHOP luciferase reporter, UPR activation, luminescence; percent of tunicamycin response over DMSO baseline | activation, % at 10 µM | 0.34% of 330,000 active;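 active = at 10 µM dose, activation of 40% or more, normalized to positive control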;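 note: 100% = tunicamycin at 10 µg/mL and 0% = DMSO alone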
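Test system: CHO CHOP reporter cells. Input: 500 CHO-CHOP cells per well. Medium: F12 with 10% FBS. Technique: luciferase luminescence. Measure: percent activation relative to tunicamycin control. Dosing: 10 µM compound, 0.5% DMSO. Timing: 16-18 h cell attachment, then 6 h compound exposure, 37 °C.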
UPR XBP1 act: adaptive UPR (XBP1) activation; activation, % at 20 µM; 0.33% of 330,000 active; AID 463104; CHO-XBP1 luciferase reporter, IRE1-XBP1 UPR activation, luminescence; percent of tunicamycin response, DMSO as zero;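 active = versus positive control, 20 µM dose yields 30% or more activation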;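 note: 100% = tunicamycin at 10 µg/mL and 0% = DMSO only wells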
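incubation = overnight seeding at 37 °C, 6 h compound treatment at 37 °C | assay system = CHO-XBP1 cells stably carrying IRE1-XBP1-driven luciferase reporter | input = 1000 cells per well | detection = luciferase luminescence | dosing = single point, 20 µM final compound, 1% DMSO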
Jurkat NFkB inh: lowers PMA/ionomycin-induced NF-kB signal in Jurkat cells; inhibition, % at 4 µM; PMA/ionomycin-induced NF-kB luciferase reporter, luminescence; AID 435003; 0.53% of 330,000 active; in the data active = inhibition above about 50%
Gli antag conf: confirmation of Gli-SUFU pathway antagonists; shares compounds with Gli-Sufu block; Sufu-KO-LIGHT cells, Gli luciferase reporter, luminescence; inhibition, % at 5 µM; 40% of 2,500 active; AID 602428;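 active = mean inhibition at 5 µM reaching about 45%, limit read from the data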;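 note: plate controls were DMSO-treated cells for no effect and wells lacking cells for full effect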
Gli cytotox: cytotoxic in Gli-SUFU antagonist counter-screen | shares compounds with Gli-Sufu block | Sufu-KO-LIGHT cells cytotoxicity, ATP luminescence | cytotoxicity, % at 5 µM | 32% of 2,500 active;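 active = mean cytotoxicity at 5 µM above about 25%, limit read from the data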;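 note: cells exposed to compound overnight for roughly 16 to 18 hours; plate controls were DMSO wells with cells for no effect and medium without cells for full effect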
Wnt3a counter: counter-screen for Gli-SUFU antagonists: Wnt3a reporter inhibition. shares compounds with Gli-Sufu block. Wnt-LIGHT cells, Wnt3a-driven luciferase reporter, luminescence. inhibition, % at 6.25 µM. 20% of 2,500 active;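 active = mean inhibition above about 25%, limit read from the data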
* marks the source's active call; other numbers are inactive results.

How did CCSc1nnc(C)n1-c1ccc(C(=O)O)cc1 do in these assays?
CHOP inh: 22; 697 NFkB inh: 22; Gli-Sufu block: 95*; UPR CHOP act: -1; UPR XBP1 act: -3; Jurkat NFkB inh: -2; Gli antag conf: 26; Gli cytotox: -2; Wnt3a counter: 19

What do the screens show for `C=CC[C@H](CC(=O)NCCO)C(=O)NC[C@@H](OC(=O)[C@@H](CC=C)CC(=O)OC(C)(C)C)c1ccccc1`?
697 NFkB inh: 6; Gli-Sufu block: 4; UPR CHOP act: -1; UPR XBP1 act: -3; Jurkat NFkB inh: 8

How did O=C(N/N=C/C=C/c1ccccc1[N+](=O)[O-])c1ccncc1 do in these assays?
CHOP inh: -6; 697 NFkB inh: -3; Gli-Sufu block: 0; UPR CHOP act: -2; UPR XBP1 act: 1; Jurkat NFkB inh: 1

How did Nc1ccn(Cc2ccccc2)n1 do in these assays?
CHOP inh: 18; 697 NFkB inh: -14; Gli-Sufu block: -15; UPR CHOP act: -2; UPR XBP1 act: 0; Jurkat NFkB inh: -2

Results for CSc1ccccc1NC(=O)CSCc1ccc(Br)cc1 ?
CHOP inh: 51; 697 NFkB inh: 9; Gli-Sufu block: 2; UPR CHOP act: -1; UPR XBP1 act: 0; Jurkat NFkB inh: -11

How did CC(C)C[C@H](NC(=O)N1CCn2c1nc1ccccc12)C(=O)N1CCCCC1 do in these assays?
697 NFkB inh: -36; Gli-Sufu block: 11; UPR CHOP act: 1; UPR XBP1 act: -3; Jurkat NFkB inh: 9

How did COc1cccc(-c2nc(NCCN3CCOCC3)c3ccccc3n2)c1O do in these assays?
CHOP inh: -5; 697 NFkB inh: 31; Gli-Sufu block: 98*; UPR CHOP act: 0; UPR XBP1 act: -2; Jurkat NFkB inh: -14; Gli antag conf: 31; Gli cytotox: 20; Wnt3a counter: -70

How did Cc1cc(C)c(/C=N/NC(=O)c2nnn(-c3nonc3N)c2COc2ccc(F)cc2)c(C)c1 do in these assays?
CHOP inh: -6; 697 NFkB inh: -4; Gli-Sufu block: 55; UPR CHOP act: 2; UPR XBP1 act: -1; Jurkat NFkB inh: -7; Gli antag conf: 16; Gli cytotox: 16; Wnt3a counter: -8

Results for CN(CC(=O)NC(=O)NC1CCCCC1)Cc1ccccc1 ?
697 NFkB inh: -23; Gli-Sufu block: -7; UPR CHOP act: 1; UPR XBP1 act: 1; Jurkat NFkB inh: -29

How did O=C(COc1ccccc1)N1CCN(c2nnc(-c3ccccc3)c3ccccc23)CC1 do in these assays?
CHOP inh: 29; 697 NFkB inh: 15; Gli-Sufu block: 96*; UPR CHOP act: -3; UPR XBP1 act: -3; Jurkat NFkB inh: 10; Gli antag conf: 32; Gli cytotox: 3; Wnt3a counter: 1

What do the screens show for `CCNC(=O)NC(=O)CSc1ccc(S(=O)(=O)N(C)C2CCCCC2)cn1`?
697 NFkB inh: 13; Gli-Sufu block: -5; UPR CHOP act: 2; UPR XBP1 act: -3; Jurkat NFkB inh: -7

Results for CC(=O)NCCC(=O)Nc1nc2ccc(Oc3ccccc3)cc2s1 ?
697 NFkB inh: -162; Gli-Sufu block: -65; UPR CHOP act: 4; UPR XBP1 act: 3; Jurkat NFkB inh: -112

Results for O=C(CSS(=O)(=O)O)N1CCN(C(=O)c2ccoc2)CC1 ?
697 NFkB inh: -4; Gli-Sufu block: 25; UPR CHOP act: 1; UPR XBP1 act: -1; Jurkat NFkB inh: 2

What do the screens show for `COc1ccc(C(=O)O)cc1S(=O)(=O)N1CCN(Cc2ccc3c(c2)OCO3)CC1`?
697 NFkB inh: 13; Gli-Sufu block: 2; UPR CHOP act: 1; UPR XBP1 act: -3; Jurkat NFkB inh: 1

Results for CN(C)S(=O)(=O)c1cccc(-c2nn(-c3ccccc3)cc2/C=C(/C#N)C(=O)NCc2ccco2)c1 ?
CHOP inh: -8; 697 NFkB inh: -6; Gli-Sufu block: 83*; UPR CHOP act: 0; UPR XBP1 act: 7; Jurkat NFkB inh: -18; Gli antag conf: 30; Gli cytotox: 8; Wnt3a counter: 14

Results for C=C(C)C1CC=C(C)/C(=N/NC(=O)c2ccc(NC(=O)CCC)cc2)C1 (stereo not drawn) ?
CHOP inh: 19; 697 NFkB inh: 23; Gli-Sufu block: 3; UPR CHOP act: -1; UPR XBP1 act: -2; Jurkat NFkB inh: -2

How did CC(C)(C)n1nnnc1C(c1cccnc1)N1CCN(c2cccc(C(F)(F)F)c2)CC1 (stereo not drawn) do in these assays?
CHOP inh: 42; 697 NFkB inh: 12; Gli-Sufu block: -8; UPR CHOP act: -2; UPR XBP1 act: 6; Jurkat NFkB inh: 3

How did CCN(CC1CCCO1)C(=O)c1cc(COc2cc(C)c(Cl)c(C)c2)on1 (stereo not drawn) do in these assays?
697 NFkB inh: -103; Gli-Sufu block: -52; UPR CHOP act: 2; UPR XBP1 act: -5; Jurkat NFkB inh: -82

How did COCc1cc(=O)[nH]c(Nc2nc3ccc(C)cc3o2)n1 do in these assays?
CHOP inh: 22; 697 NFkB inh: -243; Gli-Sufu block: 50; UPR CHOP act: 31; UPR XBP1 act: -5; Jurkat NFkB inh: -6; Gli antag conf: 63*; Gli cytotox: 26*; Wnt3a counter: -133

What do the screens show for `O=C1CCCCC1Nc1ccc(Cl)cc1` (stereo not drawn)?
Gli-Sufu block: -5

What do the screens show for `COc1ccc(N2CCN(C(=O)COC(=O)c3c(-c4ccccc4)noc3C)CC2)cc1`?
697 NFkB inh: 2; Gli-Sufu block: 65*; UPR CHOP act: 0; UPR XBP1 act: -2; Jurkat NFkB inh: 11; Gli antag conf: 16; Gli cytotox: -1; Wnt3a counter: 7

How did CCNc1nc(CN2CCCCC2)nc2scc(-c3ccccc3)c12 do in these assays?
CHOP inh: 20; 697 NFkB inh: -69; Gli-Sufu block: 69*; UPR CHOP act: 0; UPR XBP1 act: 2; Jurkat NFkB inh: 28; Gli antag conf: 56*; Gli cytotox: 18; Wnt3a counter: -32

How did Cc1[nH]nc(-c2ccc(OCc3cnn(-c4ccccc4)c3)cc2O)c1Oc1ccc(F)cc1 do in these assays?
CHOP inh: 68; 697 NFkB inh: -6; Gli-Sufu block: 7; UPR CHOP act: -2; UPR XBP1 act: -2; Jurkat NFkB inh: 1
